Experimental data pooled from the literature.
Protocols differ between the studies behind these lines.
Read-out: cell growth or viability

With `CCCCCCCCCCCCCCCc1ccc(CP(=O)(O)O)cc1` the viability was over 93% (Mm1; trypan blue; 10 µM; 20 h).
For `O=C(O)c1ccc(P(c2ccccc2)c2ccccc2)cc1`, the CC50 was 210 µg/mL (NIH3T3; resazurin; 18 h).
`COc1cc(OC)cc([C@H]2C[C@@H](C)OC(=O)c3cc4ccccn4c32)c1` (racemic) gave a CC50 of over 100 µM (HFF-1; resazurin; 72 h).
`N=C(N)NCc1ccc(NC(=O)c2ccc(C(=O)Nc3ccc(C4=CCN(C(=N)N)CC4)nn3)cc2)cc1` has a CC50 of 231 µM (NIH3T3; MTS; 24 h).
The CC50 of `O=C(CCl)Cn1nnc(-c2ccccc2)c1COC(=O)NCc1ccccc1` is reported as 20 µM (HFF-1; ATP luminescence; 48 h).
`COc1cccc2c1C(=O)c1c(O)c3c(c(O)c1C2=O)C[C@@](O)(C(=O)CO)C[C@@H]3O[C@H]1C[C@H](N)[C@H](O)[C@H](C)O1` gave a CC50 of 0.468 µM (HFF-1; resazurin; 72 h).
With `N=C(N)NCc1ccc(NC(=O)c2ccc(C(=O)Nc3ccc(C4=CCN(C(=N)N)CC4)cc3)cn2)cc1` the CC50 was over 1170 µM (NIH3T3; MTS; 24 h).
For `COc1ccc(S(=O)(=O)ON=C2C=C(C)C(=O)C(C)=C2)cc1`, the CC50 was 4.74 µM (PC-3).
